Results: ChEMBL document CHEMBL1240449, “Tricyclononene carboxamide derivatives as novel anti-HIV-1 agents” (Eur J Med Chem, 2010)

Columns and labels:
[1] = Cytotoxicity against human CEMx174 5.25M7 cells after 4 days by XTT assay; type: cell-based
Procedure, shortened: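 Graded compound concentrations added to an equal volume of CEMx174 5.25M7 cells (5 × 10⁵/mL) and incubated 4 days at 37 °C. XTT (1 mg/mL) containing 0.02 mM PMS was added and absorbance read at 450 nm after 4 h. CC50 by CalcuSyn.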

[2] = test system: Human immunodeficiency virus 1; test: Antiviral activity against R5 tropic HIV1 BaL infected in human CEMx174 5.25M7 cells after 3 days by luciferase assay; type: functional, organism-based; conditions: Human immunodeficiency virus 1, BaL, CEMx174 5.25M7, 72 h
Procedure, shortened: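 Compound at graded concentrations, in triplicate, preincubated with an equal volume of HIV-1 Bal (MOI 0.01) at 37 °C for 30 min. CEMx174 5.25M7 cells (5 × 10⁵/mL; CD4+, CXCR4+, CCR5+) were then added. After overnight culture the medium was replaced. On day 3 the cells were lysed and luciferase activity read. IC50 from percent inhibition by CalcuSyn.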

[3] = biological target: Protease (Human immunodeficiency virus 1, UniProt Q9YQ12); test: Inhibition of HIV1 recombinant protease
Protease, sequence (Q9YQ12 whole entry): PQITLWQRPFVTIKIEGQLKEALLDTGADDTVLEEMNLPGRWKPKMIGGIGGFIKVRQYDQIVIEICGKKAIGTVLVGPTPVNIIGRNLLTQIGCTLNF
Procedure, shortened: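 Recombinant HIV-1 protease, purified, in 0.1 mol/L sodium acetate pH 5.0 with 0.9 mol/L NaCl, 1 mmol/L DTT, 1 mmol/L EDTA and a fluorescent peptide substrate. Graded compound concentrations were preincubated in this buffer for 20 min at 37 °C, then enzyme was added to start the reaction. Percent inhibition and IC50 were calculated.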

[4] = biological target: Human immunodeficiency virus type 1 reverse transcriptase (Human immunodeficiency virus 1, UniProt Q72547); test: Inhibition of HIV1 reverse transcriptase after 1 hr by ELISA
[5] = biological target: Human immunodeficiency virus type 1 integrase (Human immunodeficiency virus 1, UniProt Q7ZJM1); test: Inhibition of HIV1 integrase after 1 hr
Human immunodeficiency virus type 1 integrase, sequence (Q7ZJM1 whole entry): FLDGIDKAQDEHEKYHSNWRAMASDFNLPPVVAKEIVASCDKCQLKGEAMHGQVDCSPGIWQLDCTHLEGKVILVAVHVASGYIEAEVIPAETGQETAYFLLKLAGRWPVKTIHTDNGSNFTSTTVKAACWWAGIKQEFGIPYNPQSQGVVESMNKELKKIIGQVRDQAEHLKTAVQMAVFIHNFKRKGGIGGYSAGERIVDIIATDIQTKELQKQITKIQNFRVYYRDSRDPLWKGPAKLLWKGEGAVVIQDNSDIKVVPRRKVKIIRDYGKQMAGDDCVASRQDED
Procedure, shortened: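 Integrase (F185K/C280S IN1-288, expressed in E. coli) assayed in wells coated with a donor DNA duplex substrate. Final read-out by alkaline phosphatase at 405 nm, after PBS-Tween washes and 1% BSA at 37 °C for 40 min. ABPS included as control. IC50 by CalcuSyn.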

[6] = Selectivity index, CC50 for human CEMx174 5.25M7 cells to IC50 for R5 tropic HIV1 BaL; type: functional
Procedure, shortened: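 Ratio of CC50 (XTT, CEMx174 5.25M7 cells, 4 days) to IC50 (HIV-1 Bal luciferase infection assay, day 3) in the same cell line.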

Row | Structure (SMILES) | IC50 ([2]; read-out: IC50) | IC50 [3] | IC50 [4] | IC50 [5] | IC50 ([2]; read-out: pIC50 (converted)) | CC50 at 96 h [1] | Selectivity Index [6]
1 | O=C(NN1C(=O)[C@@H]2C3C=CC(C4CC43)[C@@H]2C1=O)c1ccc(CN2CCN(c3ccncc3)C2=O)cc1 (stereo partly drawn) | > 165 µM | – | – | – | – | > 165 µM | –
2 | O=C(NN1C(=O)[C@@H]2C3C=CC(C4CC43)[C@@H]2C1=O)c1ccc(COc2ccc(F)cc2)cc1 (stereo partly drawn) | 31.4 µM | – | – | – | 31.5 µM | 29.7 µM | 0.94
3 | Cc1nnc(C(C)C)n1-c1ccc(C(=O)NN2C(=O)C3C4C=CC(C5CC45)C3C2=O)cc1 (stereo not drawn) | > 185 µM | – | – | – | – | > 185 µM | –
4 | Cc1cccc(C)c1C(=O)N1CCC(C(=O)NN2C(=O)C3C4C=CC(C5CC45)C3C2=O)CC1 (stereo not drawn) | > 118 µM | – | – | – | – | > 118 µM | –
5 | O=C(N[C@H](C(=O)NN1C(=O)C2C3C=CC(C4CC34)C2C1=O)c1ccccc1)c1ccccc1 (stereo partly drawn) | 155 µM | – | – | – | 155 µM | > 181 µM | >1.17
6 | O=C(N[C@@H](Cc1ccccc1)C(=O)NN1C(=O)C2C3C=CC(C4CC34)C2C1=O)c1ccccc1 (stereo partly drawn) | 89.4 µM | – | – | – | 89.3 µM | – | –
7 | CN(CCCN1C(=O)C2C3C=CC(C4CC34)C2C1=O)Cc1ccccc1 (stereo not drawn) | 30.4 µM | – | – | – | 30.4 µM | 84 µM | 2.76
8 | O=C1C2C3C=CC(C4CC34)C2C(=O)N1CCC(=O)n1cnc2ccccc21 (stereo not drawn) | > 221 µM | – | – | – | – | > 221 µM | –
9 | CN1CCN(Cc2ccc(C(=O)NN3C(=O)[C@@H]4C5C=CC(C6CC65)[C@@H]4C3=O)cc2)CC1 (stereo partly drawn) | 82.8 µM | – | – | – | 82.8 µM | – | –
10 | O=C(NN1C(=O)[C@@H]2C3C=CC(C4CC43)[C@@H]2C1=O)c1ccc(CNc2cccc(Cl)c2)cc1 (stereo partly drawn) | 13.3 µM | – | – | – | 13.2 µM | 27.8 µM | 2.01
11 | CCN(Cc1ccc(C(=O)NN2C(=O)[C@@H]3C4C=CC(C5CC54)[C@@H]3C2=O)cc1)c1ccccc1 (stereo partly drawn) | 57.2 µM | – | – | – | 57.1 µM | 57 µM | 1
12 | O=C(NN1C(=O)[C@@H]2C3C=CC(C4CC43)[C@@H]2C1=O)c1ccc(CN(Cc2ccccc2)c2ccccc2)cc1 (stereo partly drawn) | 17.1 µM | – | – | – | 17.1 µM | 25.5 µM | 1.51
13 | O=C(NN1C(=O)[C@@H]2[C@@H]3C=C[C@@H]([C@H]4C[C@@H]34)[C@@H]2C1=O)c1ccc(C(F)(F)F)cc1 [TECOVIRIMAT] | > 200 µM | – | – | – | – | – | –

Further lines, with some results ahead:

Row | IC50 ([2]; read-out: IC50) | IC50 [3] | IC50 [4] | IC50 [5] | IC50 ([2]; read-out: pIC50 (converted)) | Structure (SMILES) | CC50 at 96 h [1] | Selectivity Index [6]
14 | 0.41 µM | > 114 µM | > 457 µM | > 228 µM | 0.41 µM | O=C(NN1C(=O)[C@@H]2C3C=CC(C4CC43)[C@@H]2C1=O)c1ccc(Cn2cnc3ccccc32)cc1 (stereo partly drawn) | 120 µM | 291.68
15 | 1.68 µM | – | – | – | 1.68 µM | Cc1nc2ccccc2n1Cc1ccc(C(=O)NN2C(=O)[C@@H]3C4C=CC(C5CC54)[C@@H]3C2=O)cc1 (stereo partly drawn) | 1.02 µM | 0.61
16 | 7.8 µM | – | – | – | 7.8 µM | Cc1ccc(C)n1-c1ccc(C(=O)NN2C(=O)C3C4C=CC(C5CC45)C3C2=O)cc1 (stereo not drawn) | 3.54 µM | 0.45
17 | 5.7 µM | – | – | – | 5.7 µM | O=C(Nc1ccccc1)c1ccc(CN2C(=O)C3C4C=CC(C5CC45)C3C2=O)cc1 (stereo not drawn) | 44 µM | 7.72
18 | 13.2 µM | – | – | – | 13.2 µM | CC(C)CN(Cc1ccc(C(=O)NN2C(=O)[C@@H]3C4C=CC(C5CC54)[C@@H]3C2=O)cc1)c1ccccc1 (stereo partly drawn) | 32.7 µM | 2.48
19 | 0.05 µM | – | – | – | – | Cc1ccc(-c2ccc3c(c2)C=C(C(=O)Nc2ccc(C[N+](C)(C)C4CCOCC4)cc2)CCC3)cc1.[Cl-] | 7.88 µM | 157.6
